In ChEMBL document CHEMBL4261600 (Eur J Med Chem, 2018):

Key:
[1] = target: Cyclin-dependent kinase 9 (Homo sapiens, UniProt P50750); test: Inhibition of CDK9 in human MEC1 cells assessed as decrease in RNA polymerase 2 phosphorylation at Ser 2 residues in CTD domain after 2 hrs by immunoblotting analysis; assay type: cell-based
[2] = MRT (0 to infinity) in beagle dog at 10 mg/kg, po by LC-MS/MS analysis; assay type: ADME, organism-based, Canis lupus familiaris; details: in vivo
[3] = tested on: Tyrosine-protein kinase ABL1 (Homo sapiens), P00519 [F317I]; test: Binding affinity to human non-phosphorylated ABL1 F317I mutant (S229 to K512 residues) expressed in mammalian expression system assessed as remaining unbound target protein level at 1000 nM by Kinomescan method relative to control
Procedure, shortened: (§1)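 KINOMEscan competition-binding profiling across the panel of 468 kinases and mutants, with inhibitor tested at 1 μM. Binding is expressed as percent of control, with DMSO as the reference control.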

[4] = tested on: Tyrosine-protein kinase ABL1 (Homo sapiens), P00519 [Q252H]; test: Binding affinity to human phosphorylated ABL1 Q252H mutant expressed in mammalian expression system assessed as remaining unbound target protein level at 1000 nM by Kinomescan method relative to control
Procedure, shortened: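 Single-point competition binding screen across a panel of 468 kinases and mutants, with the inhibitor at 1 μM. Binding is read out as percent of a DMSO control, and targets below 1 percent control were classed as strong binders.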

[5] = target: NUAK family SNF1-like kinase 1 (Homo sapiens) (UniProt O60285); test: Binding affinity to wild-type human partial length ARK5 (E25 to I332 residues) expressed in bacterial expression system assessed as remaining unbound target protein level at 1000 nM by Kinomescan method relative to control
Procedure, shortened: (§2)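 Profiled in a KINOMEscan binding panel with the inhibitor at a single concentration of 1 μM. Binding to each kinase was read out as percent of control, relative to a DMSO control. Strong binders were defined as those with a percent control value below 1.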

[6] = target: Cyclin-dependent kinase-like 5 (Homo sapiens) (UniProt O76039); test: Binding affinity to wild-type human partial length CDKL5 (M1 to S337 residues) expressed in mammalian expression system assessed as remaining unbound target protein level at 1000 nM by Kinomescan method relative to control
Procedure, shortened: (§3)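 KINOMEscan competition binding profile across a panel of 468 kinases and mutants, with the inhibitor tested at a single concentration of 1 μM. Binding is reported as percent of control, meaning signal relative to a DMSO control.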

[7] = target: Casein kinase I isoform gamma-1 (Homo sapiens) (UniProt Q9HCP0); test: Binding affinity to wild-type human partial length CSNK1G1 (T15 to S353 residues) expressed in bacterial expression system assessed as remaining unbound target protein level at 1000 nM by Kinomescan method relative to control; procedure, shortened: as §3
[8] = target: Serine/threonine-protein kinase 17A (Homo sapiens) (UniProt Q9UEE5); test: Binding affinity to wild-type human partial length DRAK1 (R32 to E363 residues) expressed in bacterial expression system assessed as remaining unbound target protein level at 1000 nM by Kinomescan method relative to control
[9] = target: Epidermal growth factor receptor (Homo sapiens) (UniProt P00533); test: Binding affinity to human partial length EGFR L747-T751del/Sins mutant expressed in bacterial expression system assessed as remaining unbound target protein level at 1000 nM by Kinomescan method relative to control; procedure, shortened: as §1
[10] = tested on: Epidermal growth factor receptor (Homo sapiens), P00533 [L861Q]; test: Binding affinity to human partial length EGFR L861Q mutant (R669 to V1011 residues) expressed in bacterial expression system assessed as remaining unbound target protein level at 1000 nM by Kinomescan method relative to control; procedure, shortened: as §1
[11] = target: Ephrin type-A receptor 2 (Homo sapiens) (UniProt P29317); test: Binding affinity to wild-type human partial length EPHA2 (T593 to V891 residues) expressed in bacterial expression system assessed as remaining unbound target protein level at 1000 nM by Kinomescan method relative to control
[12] = target: Receptor tyrosine-protein kinase erbB-4 (Homo sapiens) (UniProt Q15303); test: Binding affinity to wild-type human partial length ERBB4 (L690 to K994 residues) expressed in bacterial expression system assessed as remaining unbound target protein level at 1000 nM by Kinomescan method relative to control
[13] = target: Fibroblast growth factor receptor 1 (Homo sapiens) (UniProt P11362); test: Binding affinity to wild-type human partial length FGFR1 (P357 to V669 residues) expressed in bacterial expression system assessed as remaining unbound target protein level at 1000 nM by Kinomescan method relative to control
Procedure, shortened: (§4)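 KINOMEscan binding panel of 468 kinases/mutants. Inhibitor was tested at a single concentration of 1 μM. Binding is reported as percent of control, defined relative to a DMSO control.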

[14] = target: Serine/threonine-protein kinase MARK1 (Homo sapiens) (UniProt Q9P0L2); test: Binding affinity to wild-type human partial length MARK1 (Q30 to T341 residues) expressed in bacterial expression system assessed as remaining unbound target protein level at 1000 nM by Kinomescan method relative to control; procedure, shortened: as §4
[15] = tested on: Hepatocyte growth factor receptor (Homo sapiens), P08581 [M1250T]; test: Binding affinity to human partial length MET M1250T mutant (D1010 to S1367 residues) expressed in bacterial expression system assessed as remaining unbound target protein level at 1000 nM by Kinomescan method relative to control; procedure, shortened: as §1
[16] = target: Myosin-IIIa (Homo sapiens) (UniProt Q8NEV4); test: Binding affinity to wild-type human partial length MYO3A (M1 to K338 residues) expressed in bacterial expression system assessed as remaining unbound target protein level at 1000 nM by Kinomescan method relative to control
[17] = target: Serine/threonine-protein kinase 38-like (Homo sapiens) (UniProt Q9Y2H1); test: Binding affinity to wild-type human partial length NDR2 (N34 to E447 residues) expressed in bacterial expression system assessed as remaining unbound target protein level at 1000 nM by Kinomescan method relative to control
[18] = target: Serine/threonine-protein kinase Sgk3 (Homo sapiens) (UniProt Q96BR1); test: Binding affinity to wild-type human partial length SGK3 (M119 to L496 residues) expressed in mammalian expression system assessed as remaining unbound target protein level at 1000 nM by Kinomescan method relative to control
[19] = target: Proto-oncogene tyrosine-protein kinase Src (Homo sapiens) (UniProt P12931); test: Binding affinity to wild-type human partial length SRC (L240 to L536 residues) expressed in bacterial expression system assessed as remaining unbound target protein level at 1000 nM by Kinomescan method relative to control
[20] = target: Serine/threonine-protein kinase 32B (Homo sapiens) (UniProt Q9NY57); test: Binding affinity to wild-type human full length YANK2 (M1 to S414 residues) expressed in bacterial expression system assessed as remaining unbound target protein level at 1000 nM by Kinomescan method relative to control; procedure, shortened: as §2
[21] = target: Cyclin-dependent kinase 11B (Homo sapiens, UniProt P21127); test: Inhibition of recombinant GST-tagged inactive state of human CDK11
[22] = species on record: Homo sapiens; test: Selectivity ratio of IC50 for recombinant full length His/GST-tagged human CDK5/p25 to IC50 for recombinant full length His-tagged human CDK9/CyclinT1

Cyclin-dependent kinase 9, sequence (P50750 whole entry, the tested form may be a part): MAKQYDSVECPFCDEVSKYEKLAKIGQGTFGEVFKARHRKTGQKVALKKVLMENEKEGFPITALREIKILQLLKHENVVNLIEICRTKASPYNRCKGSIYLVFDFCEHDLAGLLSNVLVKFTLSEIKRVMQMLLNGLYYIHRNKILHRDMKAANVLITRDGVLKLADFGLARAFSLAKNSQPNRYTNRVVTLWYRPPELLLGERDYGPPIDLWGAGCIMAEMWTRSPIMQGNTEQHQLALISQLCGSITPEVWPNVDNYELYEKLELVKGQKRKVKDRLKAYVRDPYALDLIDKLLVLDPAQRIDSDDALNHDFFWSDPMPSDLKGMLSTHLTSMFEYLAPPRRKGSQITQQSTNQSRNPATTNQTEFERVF
Serine/threonine-protein kinase MARK1 (Homo sapiens), sequence (Q9P0L2 whole entry, looked up, the tested form may be a part): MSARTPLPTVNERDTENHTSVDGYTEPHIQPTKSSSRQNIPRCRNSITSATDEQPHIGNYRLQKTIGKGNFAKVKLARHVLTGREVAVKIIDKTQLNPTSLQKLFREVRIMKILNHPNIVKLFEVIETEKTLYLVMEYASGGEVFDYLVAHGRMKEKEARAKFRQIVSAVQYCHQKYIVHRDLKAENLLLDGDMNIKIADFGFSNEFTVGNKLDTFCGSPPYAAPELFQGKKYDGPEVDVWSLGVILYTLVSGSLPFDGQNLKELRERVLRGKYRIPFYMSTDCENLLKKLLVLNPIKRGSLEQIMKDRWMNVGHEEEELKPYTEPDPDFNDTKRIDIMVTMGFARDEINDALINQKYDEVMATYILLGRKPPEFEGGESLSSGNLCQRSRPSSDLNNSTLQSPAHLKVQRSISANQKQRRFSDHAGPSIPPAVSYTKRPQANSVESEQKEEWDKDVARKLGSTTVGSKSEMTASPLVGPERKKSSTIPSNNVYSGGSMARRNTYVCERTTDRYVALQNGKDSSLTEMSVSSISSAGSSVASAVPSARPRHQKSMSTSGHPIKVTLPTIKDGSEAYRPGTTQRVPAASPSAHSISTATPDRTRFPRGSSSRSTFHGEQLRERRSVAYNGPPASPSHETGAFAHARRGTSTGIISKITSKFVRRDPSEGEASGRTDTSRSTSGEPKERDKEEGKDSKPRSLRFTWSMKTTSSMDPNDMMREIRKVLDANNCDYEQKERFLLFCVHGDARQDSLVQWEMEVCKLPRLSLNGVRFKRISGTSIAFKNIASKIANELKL
Myosin-IIIa (Homo sapiens), sequence (Q8NEV4 whole entry, the tested form may be a part): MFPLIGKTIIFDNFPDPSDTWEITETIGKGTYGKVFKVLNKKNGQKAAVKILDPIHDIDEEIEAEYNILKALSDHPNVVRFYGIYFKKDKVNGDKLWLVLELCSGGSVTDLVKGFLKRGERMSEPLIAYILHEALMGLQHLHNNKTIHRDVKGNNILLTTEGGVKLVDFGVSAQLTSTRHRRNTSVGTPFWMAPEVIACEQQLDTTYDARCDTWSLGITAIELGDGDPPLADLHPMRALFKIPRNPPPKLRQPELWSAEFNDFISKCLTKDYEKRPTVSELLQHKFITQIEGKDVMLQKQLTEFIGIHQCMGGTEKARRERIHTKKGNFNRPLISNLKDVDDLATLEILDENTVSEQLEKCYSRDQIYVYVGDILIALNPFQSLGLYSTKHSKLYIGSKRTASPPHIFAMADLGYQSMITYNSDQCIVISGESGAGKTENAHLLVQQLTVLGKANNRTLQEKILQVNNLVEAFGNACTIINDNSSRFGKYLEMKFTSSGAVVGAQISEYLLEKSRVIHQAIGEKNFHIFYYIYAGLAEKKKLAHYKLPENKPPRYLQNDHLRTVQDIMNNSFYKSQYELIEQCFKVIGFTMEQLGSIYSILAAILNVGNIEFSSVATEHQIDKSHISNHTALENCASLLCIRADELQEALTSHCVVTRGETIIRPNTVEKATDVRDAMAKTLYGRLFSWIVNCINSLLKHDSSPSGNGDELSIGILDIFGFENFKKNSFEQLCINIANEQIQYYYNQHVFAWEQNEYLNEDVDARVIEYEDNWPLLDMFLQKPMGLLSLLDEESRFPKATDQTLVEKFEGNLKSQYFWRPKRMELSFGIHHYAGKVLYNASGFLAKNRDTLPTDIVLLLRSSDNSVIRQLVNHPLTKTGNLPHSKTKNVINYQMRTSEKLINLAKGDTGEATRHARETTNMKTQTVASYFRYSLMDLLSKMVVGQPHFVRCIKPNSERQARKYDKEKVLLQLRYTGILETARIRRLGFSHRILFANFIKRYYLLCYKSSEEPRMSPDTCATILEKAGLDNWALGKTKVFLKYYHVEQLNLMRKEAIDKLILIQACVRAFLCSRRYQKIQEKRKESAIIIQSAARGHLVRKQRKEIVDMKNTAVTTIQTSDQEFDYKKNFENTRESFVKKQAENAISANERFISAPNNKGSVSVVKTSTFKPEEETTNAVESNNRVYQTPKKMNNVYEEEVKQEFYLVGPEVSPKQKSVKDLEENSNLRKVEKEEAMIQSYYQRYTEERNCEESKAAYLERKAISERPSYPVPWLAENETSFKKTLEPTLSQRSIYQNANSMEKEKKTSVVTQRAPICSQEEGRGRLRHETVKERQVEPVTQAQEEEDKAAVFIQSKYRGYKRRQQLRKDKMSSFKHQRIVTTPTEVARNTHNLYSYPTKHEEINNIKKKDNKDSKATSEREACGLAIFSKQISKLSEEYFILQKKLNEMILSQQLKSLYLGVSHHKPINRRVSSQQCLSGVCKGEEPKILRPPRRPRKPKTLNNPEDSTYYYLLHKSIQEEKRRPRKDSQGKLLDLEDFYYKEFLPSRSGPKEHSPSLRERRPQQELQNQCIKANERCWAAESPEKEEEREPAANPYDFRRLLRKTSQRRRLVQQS
Fibroblast growth factor receptor 1 (Homo sapiens), sequence (P11362 22-822 limits assumed): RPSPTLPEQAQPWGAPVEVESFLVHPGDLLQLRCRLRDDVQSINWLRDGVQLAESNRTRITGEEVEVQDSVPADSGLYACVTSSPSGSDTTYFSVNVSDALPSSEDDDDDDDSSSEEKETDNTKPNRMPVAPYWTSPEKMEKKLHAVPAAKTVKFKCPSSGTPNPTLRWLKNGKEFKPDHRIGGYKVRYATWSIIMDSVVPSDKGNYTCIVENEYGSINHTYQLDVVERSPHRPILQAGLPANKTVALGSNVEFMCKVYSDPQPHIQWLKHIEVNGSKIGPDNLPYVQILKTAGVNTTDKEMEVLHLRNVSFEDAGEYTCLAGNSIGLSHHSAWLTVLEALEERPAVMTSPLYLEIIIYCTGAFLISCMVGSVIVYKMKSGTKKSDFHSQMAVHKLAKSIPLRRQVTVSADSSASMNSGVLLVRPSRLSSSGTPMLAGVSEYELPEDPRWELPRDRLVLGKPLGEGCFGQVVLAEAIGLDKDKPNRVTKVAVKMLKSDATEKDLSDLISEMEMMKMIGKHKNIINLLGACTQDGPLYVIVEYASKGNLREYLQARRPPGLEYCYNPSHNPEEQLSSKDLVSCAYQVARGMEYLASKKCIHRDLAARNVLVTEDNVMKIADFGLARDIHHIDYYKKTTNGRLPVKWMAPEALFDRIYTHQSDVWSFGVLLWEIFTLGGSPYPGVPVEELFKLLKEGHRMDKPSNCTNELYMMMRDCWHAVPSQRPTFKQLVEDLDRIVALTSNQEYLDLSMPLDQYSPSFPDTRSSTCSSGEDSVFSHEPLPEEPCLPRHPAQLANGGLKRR
Receptor tyrosine-protein kinase erbB-4 (Homo sapiens), sequence (Q15303 whole entry, the tested form may be a part): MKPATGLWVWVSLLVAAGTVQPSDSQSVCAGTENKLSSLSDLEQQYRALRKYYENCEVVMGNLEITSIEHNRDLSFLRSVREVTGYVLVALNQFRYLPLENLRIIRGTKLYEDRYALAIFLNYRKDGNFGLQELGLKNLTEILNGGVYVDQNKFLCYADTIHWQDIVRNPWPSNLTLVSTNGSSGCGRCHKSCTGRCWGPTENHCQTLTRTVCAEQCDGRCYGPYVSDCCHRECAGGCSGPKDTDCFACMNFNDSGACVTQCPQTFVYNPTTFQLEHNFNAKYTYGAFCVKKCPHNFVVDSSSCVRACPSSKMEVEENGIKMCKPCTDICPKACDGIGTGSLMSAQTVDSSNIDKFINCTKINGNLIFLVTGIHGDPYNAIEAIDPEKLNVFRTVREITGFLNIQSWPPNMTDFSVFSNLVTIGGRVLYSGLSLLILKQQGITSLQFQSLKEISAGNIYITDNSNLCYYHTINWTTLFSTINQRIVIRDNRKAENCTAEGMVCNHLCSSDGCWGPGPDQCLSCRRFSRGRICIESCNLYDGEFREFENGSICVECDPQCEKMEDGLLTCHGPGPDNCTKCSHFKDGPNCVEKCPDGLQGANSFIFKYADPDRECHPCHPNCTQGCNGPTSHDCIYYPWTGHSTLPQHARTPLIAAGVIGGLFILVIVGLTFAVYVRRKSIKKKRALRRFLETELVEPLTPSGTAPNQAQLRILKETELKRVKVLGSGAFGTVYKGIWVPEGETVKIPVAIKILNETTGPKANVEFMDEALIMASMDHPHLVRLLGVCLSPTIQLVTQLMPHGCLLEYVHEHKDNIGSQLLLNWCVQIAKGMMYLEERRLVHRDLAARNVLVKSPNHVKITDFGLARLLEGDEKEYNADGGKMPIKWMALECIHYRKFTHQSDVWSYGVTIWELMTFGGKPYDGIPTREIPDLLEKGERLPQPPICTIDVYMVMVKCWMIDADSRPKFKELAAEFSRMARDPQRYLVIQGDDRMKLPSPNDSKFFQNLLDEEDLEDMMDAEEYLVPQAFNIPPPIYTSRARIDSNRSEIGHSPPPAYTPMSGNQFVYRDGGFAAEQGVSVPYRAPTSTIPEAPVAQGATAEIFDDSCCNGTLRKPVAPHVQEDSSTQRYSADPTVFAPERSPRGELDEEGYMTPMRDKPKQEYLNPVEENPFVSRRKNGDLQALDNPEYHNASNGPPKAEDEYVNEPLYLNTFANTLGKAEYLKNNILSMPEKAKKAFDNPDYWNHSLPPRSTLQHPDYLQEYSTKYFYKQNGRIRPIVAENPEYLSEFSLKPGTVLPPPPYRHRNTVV

What does the source list for `COCCN[C@H]1CC[C@H](Nc2cc(-c3csc(NCC4(C#N)CCOCC4)n3)c(Cl)cn2)CC1`?
EC50 [1]: < 0.1 µM; inhibition [1]: Dose-dependent effect; MRT inf [2]: 29.2 h; Activity [3]: 90%; Activity [4]: 90%; Activity [5]: 100%; Activity [6]: 21%; Activity [7]: 93%; Activity [8]: 100%; Activity [9]: 90%; Activity [10]: 76%; Activity [11]: 84%; Activity [12]: 85%; Activity [13]: 95%; Activity [14]: 91%; Activity [15]: 100%; Activity [16]: 100%; Activity [17]: 78%; Activity [18]: 100%; Activity [19]: 89%; Activity [20]: 100%; IC50 [21]: > 10 µM; Ratio IC50 [22]: > 1000
